According to publication PMC7717620 (Nucleosides, nucleotides & nucleic acids, 2019):
“Also recorded” adds a separate entry of the source.

How the values were obtained:
[1] = test system: HCV genotype 1 b RNA replication; experiment: subgenomic HCV replicon system, inhibition of HCV RNA replication in Huh-7 cells; assay type: cell-based, hepatitis C virus; conditions: HCV genotype 1 b subgenomic replicon
In short: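 HCV genotype 1b subgenomic replicon in Huh-7 cells. HCV RNA and cellular ribosomal RNA were extracted and amplified, so replication and cytotoxicity were read in the same cells.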

Huh-7 cells = experiment: intracellular metabolism in Huh-7 cells; assay type: in vitro ADME, human; conditions: Huh-7, 50 μM, 4 h
HepG2 cells = experiment: intracellular metabolism in HepG2 cells; assay type: in vitro ADME, human; conditions: HepG2, 50 μM, 4 h
[2] = test system: primary mouse hepatocytes; experiment: intracellular metabolism in primary mouse hepatocytes; assay type: in vitro ADME; conditions: 50 μM, 4 h
primary rat hepatocytes = experiment: intracellular metabolism in primary rat hepatocytes; assay type: in vitro ADME; conditions: 50 μM, 4 h
primary dog hepatocytes = experiment: intracellular metabolism in primary dog hepatocytes; assay type: in vitro ADME; conditions: 50 μM, 4 h
[3] = test system: primary monkey hepatocytes; experiment: intracellular metabolism in primary monkey hepatocytes; assay type: in vitro ADME; conditions: 50 μM, 4 h
[4] = test system: primary human hepatocytes; experiment: intracellular metabolism in primary human hepatocytes; assay type: in vitro ADME; conditions: 50 μM, 4 h
human cardiomyocytes [5] = experiment: cellular accumulation and metabolism in human cardiomyocytes; assay type: in vitro ADME; conditions: 10 μM
human cardiomyocytes [6] = experiment: recording of human cardiomyocyte beating patterns; assay type: cell-based; conditions: for change in beating rate or rhythm of cardiomyocytes (observation): up to 48 h
monkey heart and kidney = conditions: three weeks post a three-week dosing (week 6); cited from earlier work
patients = conditions: of the 34 patients treated, phase IIb; cited from earlier work
[7] = all three concentrations (2, 10 and 50 μM)

With `CC(C)(CO)C(=O)SCCOP(=O)(NCc1ccccc1)OC[C@H]1O[C@@H](n2cnc3c(=O)[nH]c(N)nc32)[C@](C)(O)[C@@H]1O` (mixture of isomers) [IDX-184, S-(2-(((((2R,3R,4R,5R)-5-(2-Amino-6-oxo-1,6-dihydro-9H-purin-9-yl)-3,4-dihydroxy-4-methyltetrahydrofuran-2-yl)methoxy)(benzylamino)phosphoryl)oxy)ethyl) 3-hydroxy-2,2-dimethylpropanethioate] the “Replicon Huh-7 EC50” value [1] was “sub-micromolar”, the “Intracellular concentration: Prodrugs” value (Huh-7 cells) was 11 ± 1 pmol/10^6 cells and the “Intracellular concentration: Prodrugs” value (HepG2 cells) was 21 ± 1 pmol/10^6 cells. The “Intracellular concentration: Prodrugs” value [2] was 220 ± 3 pmol/10^6 cells, the “Intracellular concentration: Prodrugs” value (primary rat hepatocytes) was 1,100 ± 471 pmol/10^6 cells and the “Intracellular concentration: Prodrugs” value (primary dog hepatocytes) was 110 ± 2 pmol/10^6 cells. For the same compound, the “Intracellular concentration: Prodrugs” value [3] was 75 ± 3 pmol/10^6 cells, the “Intracellular concentration: Prodrugs” value [4] was 160 ± 18 pmol/10^6 cells and the “Intracellular concentration in human cardiomyocytes: Prodrugs” value (human cardiomyocytes [5]; 4 h) was 21 ± 1 pmol/10^6 cells. For the same compound, the “Intracellular concentration in human cardiomyocytes: Prodrugs” value (human cardiomyocytes [5]; 8 h) was 9.8 ± 1.4 pmol/10^6 cells, the “intact prodrug level, times lower than BMS-986094” value (human cardiomyocytes [5]; human cardiomyocytes, 8 h) was 83 times and the “Beating rate of human cardiomyocytes” value (human cardiomyocytes [6]; 2 μM, 2 h) was 32.0 ± 0 beats/minute. For the same compound, the “Beating rate of human cardiomyocytes” value (human cardiomyocytes [6]; 2 μM, 4 h) was 31.5 ± 0.7 beats/minute, the “Beating rate of human cardiomyocytes” value (human cardiomyocytes [6]; 2 μM, 8 h) was 37.0 ± 1.4 beats/minute and the “Beating rate of human cardiomyocytes” value (human cardiomyocytes [6]; 2 μM, 12 h) was 36.0 ± 1.4 beats/minute. For the same compound, the “Beating rate of human cardiomyocytes” value (human cardiomyocytes [6]; 2 μM, 24 h) was 32.5 ± 0.7 beats/minute, the “Beating rate of human cardiomyocytes” value (human cardiomyocytes [6]; 2 μM, 48 h) was 24.0 ± 1.4 beats/minute and the “Beating rate of human cardiomyocytes” value (human cardiomyocytes [6]; 10 μM, 2 h) was 30.0 ± 1.4 beats/minute. For the same compound, the “Beating rate of human cardiomyocytes” value (human cardiomyocytes [6]; 10 μM, 4 h) was 30.0 ± 0 beats/minute, the “Beating rate of human cardiomyocytes” value (human cardiomyocytes [6]; 10 μM, 8 h) was 34.0 ± 0 beats/minute and the “Beating rate of human cardiomyocytes” value (human cardiomyocytes [6]; 10 μM, 12 h) was 34.0 ± 1.4 beats/minute. The “Beating rate of human cardiomyocytes” value (human cardiomyocytes [6]; 10 μM, 24 h) was 31.0 ± 1.4 beats/minute, the “Beating rate of human cardiomyocytes” value (human cardiomyocytes [6]; 10 μM, 48 h) was 25.0 ± 1.4 beats/minute and the “Beating rate of human cardiomyocytes” value (human cardiomyocytes [6]; 50 μM, 2 h) was 33.0 ± 0 beats/minute. For the same compound, the “Beating rate of human cardiomyocytes” value (human cardiomyocytes [6]; 50 μM, 4 h) was 31.5 ± 0.7 beats/minute, the “Beating rate of human cardiomyocytes” value (human cardiomyocytes [6]; 50 μM, 8 h) was 34.5 ± 0.7 beats/minute and the “Beating rate of human cardiomyocytes” value (human cardiomyocytes [6]; 50 μM, 12 h) was 34.5 ± 0.7 beats/minute. The “Beating rate of human cardiomyocytes” value (human cardiomyocytes [6]; 50 μM, 24 h) was 34.5 ± 4.9 beats/minute, the “Beating rate of human cardiomyocytes” value (human cardiomyocytes [6]; 50 μM, 48 h) was 27.5 ± 0.7 beats/minute and the “change in beating rate or rhythm of cardiomyocytes (observation)” value (shortened to “change in beating rate or rhythm”) (human cardiomyocytes [6]; [7]) was “no obvious beating rate change; also recorded: no apparent change in beating; also recorded: no apparent changes to beat rate or rhythm”.

In the case of `CC(C)OC(=O)[C@H](C)N[P@](=O)(OC[C@H]1O[C@@H](n2ccc(=O)[nH]c2=O)[C@](C)(F)[C@@H]1O)Oc1ccccc1` [Sofosbuvir, sofosbuvir], the “Intracellular concentration in human cardiomyocytes: Prodrugs” value (human cardiomyocytes [5]; 4 h) is reported as 56 ± 3 pmol/10^6 cells, the “Intracellular concentration in human cardiomyocytes: Prodrugs” value (human cardiomyocytes [5]; 8 h) is reported as 42 ± 4 pmol/10^6 cells and the “Beating rate of human cardiomyocytes” value (human cardiomyocytes [6]; 2 μM, 2 h) is reported as 36.5 ± 2.1 beats/minute. The “Beating rate of human cardiomyocytes” value (human cardiomyocytes [6]; 2 μM, 4 h) was 35.0 ± 1.4 beats/minute, the “Beating rate of human cardiomyocytes” value (human cardiomyocytes [6]; 2 μM, 8 h) was 38.5 ± 0.7 beats/minute and the “Beating rate of human cardiomyocytes” value (human cardiomyocytes [6]; 2 μM, 12 h) was 36.5 ± 0.7 beats/minute. The “Beating rate of human cardiomyocytes” value (human cardiomyocytes [6]; 2 μM, 24 h) was 33.0 ± 0 beats/minute, the “Beating rate of human cardiomyocytes” value (human cardiomyocytes [6]; 2 μM, 48 h) was 25.5 ± 0.7 beats/minute and the “Beating rate of human cardiomyocytes” value (human cardiomyocytes [6]; 10 μM, 2 h) was 34.0 ± 1.4 beats/minute. For the same compound, the “Beating rate of human cardiomyocytes” value (human cardiomyocytes [6]; 10 μM, 4 h) was 33.0 ± 1.4 beats/minute, the “Beating rate of human cardiomyocytes” value (human cardiomyocytes [6]; 10 μM, 8 h) was 35.0 ± 1.4 beats/minute and the “Beating rate of human cardiomyocytes” value (human cardiomyocytes [6]; 10 μM, 12 h) was 33.5 ± 0.7 beats/minute. For the same compound, the “Beating rate of human cardiomyocytes” value (human cardiomyocytes [6]; 10 μM, 24 h) was 30.0 ± 0 beats/minute, the “Beating rate of human cardiomyocytes” value (human cardiomyocytes [6]; 10 μM, 48 h) was 23.0 ± 0 beats/minute and the “Beating rate of human cardiomyocytes” value (human cardiomyocytes [6]; 50 μM, 2 h) was 32.5 ± 0.7 beats/minute. For the same compound, the “Beating rate of human cardiomyocytes” value (human cardiomyocytes [6]; 50 μM, 4 h) was 32.0 ± 0 beats/minute, the “Beating rate of human cardiomyocytes” value (human cardiomyocytes [6]; 50 μM, 8 h) was 34.5 ± 0.7 beats/minute and the “Beating rate of human cardiomyocytes” value (human cardiomyocytes [6]; 50 μM, 12 h) was 33.0 ± 1.4 beats/minute. For the same compound, the “Beating rate of human cardiomyocytes” value (human cardiomyocytes [6]; 50 μM, 24 h) was 29.5 ± 0.7 beats/minute, the “Beating rate of human cardiomyocytes” value (human cardiomyocytes [6]; 50 μM, 48 h) was 23.5 ± 0.7 beats/minute and the “change in beating rate or rhythm” value (human cardiomyocytes [6]; [7]) was “no apparent change in beating rate or rhythm”.

With `COc1nc(N)nc2c1ncn2[C@@H]1O[C@H](COP(=O)(N[C@@H](C)C(=O)OCC(C)(C)C)Oc2cccc3ccccc23)[C@@H](O)[C@@]1(C)O` (stereo partly drawn) [BMS-986094, Neopentyl ((((2R,3R,4R,5R)-5-(2-amino-6-methoxy-9H-purin-9-yl)-3,4-dihydroxy-4-methyltetrahydrofuran-2-yl)methoxy)(naphthalen-1-yloxy)phosphoryl)-L-alaninate] the “Intracellular concentration: Prodrugs” value (Huh-7 cells) was 2,900 ± 358 pmol/10^6 cells, the “parent prodrug level, times the level observed for DAPN-PD” value (Huh-7 cells) was 17 times and the “parent prodrug level, times the level observed for IDX-184” value (Huh-7 cells) was 260 times. The “Intracellular concentration: Prodrugs” value (HepG2 cells) was 2,400 ± 9 pmol/10^6 cells, the “parent prodrug level, times the level observed for DAPN-PD” value (HepG2 cells) was 6 times and the “parent prodrug level, times the level observed for IDX-184” value (HepG2 cells) was 110 times. For the same compound, the “Intracellular concentration: NTP (triphosphate of N)” value [2] was “undetectable and BLOQ”, the “Intracellular concentration: Prodrugs” value [2] was 880 ± 135 pmol/10^6 cells and the “Intracellular concentration: Prodrugs” value (primary rat hepatocytes) was 52 pmol/10^6 cells. For the same compound, the “Intracellular concentration: Prodrugs” value (primary dog hepatocytes) was 2,200 ± 68 pmol/10^6 cells, the “Intracellular concentration: Prodrugs” value [3] was 150 ± 19 pmol/10^6 cells and the “Intracellular concentration: Prodrugs” value [4] was 4,100 ± 569 pmol/10^6 cells. For the same compound, the “Intracellular concentration in human cardiomyocytes: NTP (triphosphate of N)” value (human cardiomyocytes [5]; 4 h) was “BLOQ”, the “Intracellular concentration in human cardiomyocytes: Prodrugs” value (human cardiomyocytes [5]; 4 h) was 800 ± 118 pmol/10^6 cells and the “Intracellular concentration in human cardiomyocytes: NTP (triphosphate of N)” value (human cardiomyocytes [5]; 8 h) was “BLOQ”. The “Intracellular concentration in human cardiomyocytes: Prodrugs” value (human cardiomyocytes [5]; 8 h) was 810 ± 80 pmol/10^6 cells, the “level of intact prodrug, fold higher than DAPN-PD” value (human cardiomyocytes [5]; human cardiomyocytes, 4 h) was 11 fold and the “level of intact prodrug, fold higher than IDX-184” value (human cardiomyocytes [5]; human cardiomyocytes, 4 h) was 37 fold. The “Beating rate of human cardiomyocytes” value (human cardiomyocytes [6]; 2 μM, 2 h) was 31.0 ± 0 beats/minute, the “Beating rate of human cardiomyocytes” value (human cardiomyocytes [6]; 2 μM, 4 h) was 30.5 ± 0.7 beats/minute and the “Beating rate of human cardiomyocytes” value (human cardiomyocytes [6]; 2 μM, 8 h) was 34.5 ± 0.7 beats/minute. For the same compound, the “Beating rate of human cardiomyocytes” value (human cardiomyocytes [6]; 2 μM, 12 h) was 36.0 ± 0 beats/minute, the “Beating rate of human cardiomyocytes” value (human cardiomyocytes [6]; 2 μM, 24 h) was 32.5 ± 0.7 beats/minute and the “Beating rate of human cardiomyocytes” value (human cardiomyocytes [6]; 2 μM, 48 h) was 26.5 ± 0.7 beats/minute. The “change in beating rate or rhythm” value (human cardiomyocytes [6]; 2 μM) was “no clear change in beating rate or rhythm”, the “Beating rate of human cardiomyocytes” value (human cardiomyocytes [6]; 10 μM, 2 h) was 31.0 ± 0 beats/minute and the “Beating rate of human cardiomyocytes” value (human cardiomyocytes [6]; 10 μM, 4 h) was 31.0 ± 0 beats/minute. The “Beating rate of human cardiomyocytes” value (human cardiomyocytes [6]; 10 μM, 8 h) was 35.0 ± 0 beats/minute, the “Beating rate of human cardiomyocytes” value (human cardiomyocytes [6]; 10 μM, 12 h) was 36.0 ± 0 beats/minute and the “Beating rate of human cardiomyocytes” value (human cardiomyocytes [6]; 10 μM, 24 h) was 34.5 ± 0.7 beats/minute. The “Beating rate of human cardiomyocytes” value (human cardiomyocytes [6]; 10 μM, 48 h) was 35.5 ± 2.1 beats/minute, the “change in beating rate or rhythm” value (human cardiomyocytes [6]; 10 μM) was “changes to both beat rate and rhythm were noted; also recorded: higher beating rates were observed starting from 12 h” and the “time until cardiomyocytes stopped beating” value (human cardiomyocytes [6]; 50 μM) was no more than 2 h. The “Beating rate of human cardiomyocytes” value (human cardiomyocytes [6]; 50 μM, 2 h) was 0 ± 0 beats/minute, the “Beating rate of human cardiomyocytes” value (human cardiomyocytes [6]; 50 μM, 4 h) was 0 ± 0 beats/minute and the “Beating rate of human cardiomyocytes” value (human cardiomyocytes [6]; 50 μM, 8 h) was 0 ± 0 beats/minute. The “Beating rate of human cardiomyocytes” value (human cardiomyocytes [6]; 50 μM, 12 h) was 32.0 beats/minute, the “Beating rate of human cardiomyocytes” value (human cardiomyocytes [6]; 50 μM, 24 h) was 34.0 ± 0 beats/minute and the “Beating rate of human cardiomyocytes” value (human cardiomyocytes [6]; 50 μM, 48 h) was 0 ± 0 beats/minute. The “rhythm of cardiomyocytes (observation)” value (human cardiomyocytes [6]; 50 μM, beating resumed briefly at 12 and 24 h) was “very unstable rhythm”, the “levels of 2’-C-Me-GTP in the heart and kidney” value (monkey heart and kidney) was 2,610–4,280 ng/mL and the deaths (patients) was “one death”. For the same compound, the “patients with some evidence of cardiac dysfunction” value (patients) was 14.
